Assay results taken from paper PMC6583897 (International journal of pharmaceutics, 2018).

Assays:
[1] = Pharmacokinetic evaluation after intramuscular injection, plasma LC/MS; assay type: in vivo, CD-1 mice; settings: female, CD-1, mouse, im, 1000 mg/kg
HIV-1NL-43 = assay: Antiviral activity in vitro, TZM-bl luciferase reporter assay; assay type: cell-based; settings: for IC50: Human immunodeficiency virus 1, TZM-bl, 48 h; for times more potent than free parent drug (IC50 ratio): TZM-bl cells, vs free FTC or free EVG
[2] = Hydrolytic release curves, pH 7.4 PBS, 37 °C; assay type: physicochemical; settings: 1 mg/mL, UV-vis
In short: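 Test conjugates at 1 mg/mL were hydrolysed in 0.1 M phosphate-buffered saline, pH 7.4, with continuous stirring at 37 °C, in triplicate. Samples were taken at 1, 3, 7, 10, 14, 17, 21, 24, 28, 31, 35 and 42 days. Released parent drug was measured by UV absorbance at 300 nm or 320 nm, depending on the drug. Data are mean ± standard deviation (n = 3).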

[3] = ref Ho et al., 2018; cited from earlier work
CYP3A4 = settings: ref Yao et al., 2006; cited from earlier work
HIV = settings: ref Agarwal et al., 2013; cited from earlier work

For Nc1nc(=O)n([C@@H]2CS[C@H](CO)O2)cc1F [FTC (Emtricitabine), Emtricitabine], the AUC(0-t) [1] was 127000 ng·h/mL, the Cmax [1] was 41000 ng/mL and the half-life [1] was 54.7 h. For the same molecule, the k el [1] was 3.61e-06 s⁻¹ and the IC50 (HIV-1NL-43) was 17.2 µM.
With COc1cc2c(cc1Cc1cccc(Cl)c1F)c(=O)c(C(=O)O)cn2[C@H](CO)C(C)C [EVG (Elvitegravir), Elvitegravir] the AUC(0-t) [1] was 48300 ng·h/mL, the Cmax [1] was 1750 ng/mL and the half-life [1] was 9.75 h. For the same molecule, the k el [1] was 1.97e-05 s⁻¹ and the IC50 (HIV-1NL-43) was 30.9 µM.
In the case of CC/C=C/C/C=C/C/C=C/C/C=C/C/C=C/C/C=C/CCC(=O)OC[C@@H]1O[C@H](n2cc(F)c(N)nc2=O)CS1 [FTC-DHA, ((2R,5S)-5-(4-amino-5-fluoro-2-oxopyrimidin-1(2H)-yl)-1,3-oxathiolan-2-yl)methyl (4E,7E,10E,13E,16E,19E)-docosa-4,7,10,13,16,19-hexaenoate], the “period of sustained drug release” value [2] is reported as 21 days, the IC50 (HIV-1NL-43) is reported as 1.39 µM and the “times more potent than free parent drug (IC50 ratio)” value (HIV-1NL-43) is reported as ~ 12 times.
With CC/C=C/C/C=C/C/C=C/C/C=C/C/C=C/C/C=C\CCC(=O)OCC(C(C)C)n1cc(C(=O)O)c(=O)c2cc(Cc3cccc(Cl)c3F)c(OC)cc21 (stereo not shown) [EVG-DHA, 6-(3-chloro-2-fluorobenzyl)-1-(1-(((4Z,7E,10E,13E,16E,19E)-docosa-4,7,10,13,16,19-hexaenoyl)oxy)-3-methylbutan-2-yl)-7-methoxy-4-oxo-1,4-dihydroquinoline-3-carboxylic acid] the “period of sustained drug release” value [2] was 30 days, the IC50 (HIV-1NL-43) was 0.14 µM and the “times more potent than free parent drug (IC50 ratio)” value (HIV-1NL-43) was ~ 220 times.
For C=C1[C@H](CO)[C@@H](O)C[C@@H]1n1cnc2c(=O)[nH]c(N)nc21 [entecavir], the “active antiretroviral released within the first hour” value [3] is listed as 15–41%.
For CC/C=C\C/C=C\C/C=C\C/C=C\C/C=C\C/C=C\CCC(=O)O [DHA (Docosahexaenoic acid), Docosahexaenoic acid], the “inhibitory potency against CYP3A4 among available PUFA options” value (CYP3A4) is given as “greater inhibitory potency”.
In the case of CCCCCCCCCCCCCC(=O)OC[C@@H]1O[C@H](n2cc(F)c(N)nc2=O)CS1 [myristoylated FTC conjugate], the “higher anti-HIV activity compared to FTC alone” value (HIV) is given as 24 times.
